Source: PubChem
A selection: hits, their analogues and other compounds. The true share with any hit is near 3.5%.
rRNA inh HTS = selective bacterial rRNA inhibition in E. coli; GFP signal change (wild-type ribosome), % (test concentration not listed); E. coli WT GFP vs humanized-ribosome RFP mutants, fluorescence, 24 h; active compounds read low; DMSO median 0, no signal -100; actives 1.6% (n = 350,000);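 active = significant combined selectivity score with lowered wild-type GFP, culture density cut under 30%, mutant RFP and density less affected; inactive = any of these conditions unmet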
Env fusion inh = HIV envelope-mediated fusion inhibition; HeLa-JRFL Env/CEM21 cell fusion, luciferase; inhibition, % at 12.3 µM; actives 1.1% (n = 360,000); AID 651610;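 active = mean replicate inhibition score of at least 50 and every replicate individually at or above 50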;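 also: 0% = plate neutral controls and 100% = maraviroc near 300 nM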
FGF22 binding = FGF22 (human) thermal shift binding; Q9HCT0; actives 1.5% (n = 340,000); activity (Tm shift, normalised), % at 9.99 µM; recombinant FGF22 thermal shift, SYPRO orange fluorescence; percent of sucrose octasulfate shift, DMSO zero;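 active = mean Tm shift, scaled 0 neutral to 100 positive control, at about 1.3% or above, every replicate too, limit read from the data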
PGC1a acetyl inh = modulators of PGC1a acetylation. AID 651687. actives 0.17% (n = 350,000). U2OS PGC1a acetylation, AlphaScreen anti-acetyl-lysine; with virally co-expressed GCN5 acetyltransferase. inhibition, % at 15.6 µM;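 active = every replicate shows inhibition of at least 40%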;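 also: 0% = neutral control wells and 100% = positive control wells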
ERAP1 inh = ERAP1 (human) enzyme inhibition | recombinant ERAP1, Leu-AMC fluorescence, 60 min | actives 0.15% (n = 340,000) | AID 652197 | Q9NZ08 | inhibition, % at 10.7 µM;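 active = mean replicate inhibition of at least 30%, or all replicates individually reaching that 30% level; inactive = mean below 30% and not every replicate reaching it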;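 also: 0% = neutral control wells and 100% = L-leucinethiol positive control wells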
Target sequence (Q9NZ08 whole entry, looked up): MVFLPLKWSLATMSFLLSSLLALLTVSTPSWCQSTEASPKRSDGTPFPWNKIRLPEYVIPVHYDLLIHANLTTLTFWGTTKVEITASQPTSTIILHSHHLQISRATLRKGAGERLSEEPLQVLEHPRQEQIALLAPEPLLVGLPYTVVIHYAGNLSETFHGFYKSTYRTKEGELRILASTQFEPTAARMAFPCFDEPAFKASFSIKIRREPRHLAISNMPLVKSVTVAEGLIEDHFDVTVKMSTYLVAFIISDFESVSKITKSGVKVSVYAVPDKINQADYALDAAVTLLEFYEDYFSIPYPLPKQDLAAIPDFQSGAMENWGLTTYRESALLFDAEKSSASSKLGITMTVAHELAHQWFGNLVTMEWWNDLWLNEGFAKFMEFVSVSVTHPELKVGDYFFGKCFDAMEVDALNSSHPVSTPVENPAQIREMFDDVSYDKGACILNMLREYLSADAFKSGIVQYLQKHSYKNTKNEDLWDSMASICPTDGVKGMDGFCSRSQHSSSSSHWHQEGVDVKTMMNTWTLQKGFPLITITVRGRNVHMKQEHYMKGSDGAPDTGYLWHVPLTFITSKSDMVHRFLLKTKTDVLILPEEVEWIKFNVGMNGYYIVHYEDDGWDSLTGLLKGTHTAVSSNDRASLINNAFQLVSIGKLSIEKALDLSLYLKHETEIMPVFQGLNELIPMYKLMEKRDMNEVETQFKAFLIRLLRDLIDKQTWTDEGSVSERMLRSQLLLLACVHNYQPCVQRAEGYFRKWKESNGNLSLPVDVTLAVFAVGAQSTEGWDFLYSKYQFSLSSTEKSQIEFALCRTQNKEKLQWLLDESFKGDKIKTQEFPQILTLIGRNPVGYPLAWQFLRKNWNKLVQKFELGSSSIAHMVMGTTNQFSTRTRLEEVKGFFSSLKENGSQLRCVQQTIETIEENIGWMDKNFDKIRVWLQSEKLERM
Cneo AK release = Cryptococcus neoformans lysis via adenylate kinase release; C. neoformans lysis, adenylate kinase release luminescence, 4 h; normalised: neutral wells 0, clomiphene wells 100; actives 0.2% (n = 360,000); lysis activity, % at 15 µM; AID 651654;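 active = mean lysis activity across replicates of at least 80%, whatever share of replicates individually reach that level; inactive = mean lysis activity below 80%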
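Material: C. neoformans cells; Schedule: 4 h static compound exposure, 37 °C, read 1 h post-reagent; Measured by: adenylate kinase release luminescence; Read-out: signal increase indicating cell lysis; Controls: Clomiphene as positive lysis control.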
An asterisk follows results filed as active; . = no result shown; [ ] = remark or other dose.

SMILES	rRNA inh HTS	Env fusion inh	FGF22 binding	PGC1a acetyl inh	ERAP1 inh	Cneo AK release
COc1ccc(NC(=O)N(C)C[C@H]2Oc3cc(-c4ccc(C)cc4)ccc3S(=O)(=O)N([C@H](C)CO)C[C@H]2C)cc1	-1	-27[16.7 µM]	1.7*	-4	-3	0
CCOC(=O)CC1C(=O)NCCN1Cc1cccs1 (stereo unspecified)	-4	5	43*	.	-5	-1
O=S(=O)(c1cccc2cccnc12)N1CCc2ccccc21	.	.	.	5	.	.
Cc1ccc(C(=O)N/C(=C\c2ccc3c(c2)OCO3)C(=O)Nc2ccc(C(=O)O)cc2)cc1	-17	1	43*	.	5	.
O=C(NC12CC3CC(CC(C3)C1)C2)c1ccccc1	9	9	0	2	-6	-18
O=c1ccc(-c2ccc([N+](=O)[O-])cc2)nn1-c1ccccc1	21	13	0	-4	-2	.
C[C@@H]1CN([C@@H](C)CO)C(=O)Cc2cc(NS(=O)(=O)c3cccs3)ccc2O[C@H]1CN(C)Cc1ccc(C(F)(F)F)cc1	-4	78*[16.7 µM]	0	16	-1	-1
C=CCNC(=O)/C(C#N)=C/c1ccccc1Cl	-4	5	43*	-8	-4	.
Cc1cc(C(=O)Nc2cccc3c2O[C@H](CN(C)S(=O)(=O)c2ccc(Cl)cc2)[C@H](C)CN([C@H](C)CO)C3=O)n(C)n1	-22*	-4[16.7 µM]	0	0	-1	-1
Cc1ccc(CCN2CC(C(=O)NCCCOC(C)C)CC2=O)cc1 (stereo unspecified)	1	.	0	1	5	-1
Cc1ccc(C(=O)OCC(=O)N(Cc2ccccc2)C(C)C)cc1C	-13	-2	0	.	1	.
Cc1ccc(/C=C2\SC(=S)N(CCCC(=O)N3CCOCC3)C2=O)cc1	-26*	12	1	.	2	-2
CCC(=O)NCCc1cc2cc(C)c(C)cc2[nH]c1=O	.	.	.	-3	.	.
CCCC(O)C#Cc1cnc2c(c1)C(=O)N([C@H](C)CO)C[C@H](C)[C@H](CN(C)Cc1ccncc1)O2 (stereo partly specified)	4	-3[16.7 µM]	0	-1	5	-2
COc1ccc(C(C(=O)NC(C)(C)C)N(CCO)C(=O)CCC(=O)Nc2cc(C)on2)cc1 (stereo unspecified)	3	4	43*	-5	-3	2
COc1ccc(-c2ccc(C(C)=O)cc2)cc1[C@H]1[C@H]2C=CC[C@@H](C)[C@@H]2C(=O)N1Cc1ccccc1	22	26	0	15	.	5
O=C(COC(=O)c1ccc(Cl)nc1)c1ccc2c(c1)OCCO2	5	-15	43*	.	-1	.
CC1(C)Oc2ccc3ccc(=O)oc3c2-c2cnoc21	3	19	0	12	56*	1
CN1CCN(/N=C/c2ccc(N(c3ccccc3)c3ccccc3)cc2)CC1	-8	27	42	56*	-1	-4
O=C(N/N=C/c1ccccc1C(F)(F)F)c1ccc(O)cc1	-29*	-17	0	0	-2	.
O=C(C1=C(O)/C(=C/c2ccc(O)cc2)CCC1)C(F)(F)F	.	.	.	8	.	0
COc1ccc(CNC(=O)C2CCC(CNS(=O)(=O)c3cccc4cccnc34)CC2)cc1 (stereo unspecified)	-3	-8	0	-6	0	0
CCC(=O)Nc1cc(C(C)C)c(O)cc1C	.	-27	.	6	.	17
COc1cc(N2C(=O)C=CC2=O)c(OC)cc1Cl	24	-2	0	-21	35*	-6
Cc1ccc([N+](=O)[O-])cc1S(=O)(=O)NCCc1c(C)[nH]c2c(C)cccc12	-20*	0	0	-9	-3	-1
SMILES	rRNA inh HTS	Env fusion inh	FGF22 binding	PGC1a acetyl inh	ERAP1 inh	Cneo AK release
C[C@H](CO)N1C[C@H](C)[C@@H](CN(C)C(=O)Nc2cccc3ccccc23)Oc2c(cccc2N(C)C)C1=O	1	-5[16.7 µM]	-1	1	6	83*
CN1C(=O)c2cc(NC(=O)c3cscn3)ccc2OC[C@@H]2O[C@@H](CC(=O)NCc3ccc(Cl)c(Cl)c3)CC[C@H]21	-7	57*[16.7 µM]	0	-7	-3	1
Cc1ccc(S(=O)(=O)N(C)C[C@@H]2Oc3ccc(NC(=O)Nc4cccc5ccccc45)cc3CC(=O)N([C@@H](C)CO)C[C@@H]2C)cc1	7	56*[16.7 µM]	0	9	-1	1
CC(=O)c1cccc(-c2ccnc3c2CC(C(=O)NCC2CC2)O3)c1 (stereo unspecified)	-4	8	0	-58	1	-2
COc1cc(C)ccc1OCc1cc(C(=O)N2CCC(c3ccc(F)cc3)C2)no1 (stereo unspecified)	-14*	-34	0	5	-2	-6
O=C(NCc1ccco1)c1ccc(Cn2c(=O)c3ccccc3n(Cc3ccc(Cl)cc3)c2=O)cc1	.	119*	.	-88	.	-2
COc1nccnc1NS(=O)(=O)c1ccc(NC(=O)c2cccc(C)c2)cc1	-8	7	43*	1	-2	.
C[C@@H]1CN([C@@H](C)CO)C(=O)c2cccc(NC(=O)c3nc4ccccc4s3)c2O[C@H]1CN(C)CC1CC1	-1	-1[16.7 µM]	0	-1	-2	7
O=C(CSc1n[nH]c(=O)n1C1CC1)Nc1ccc(Cl)c(Cl)c1	-20*	-2	0	-9	.	-3
CN(C[C@H](Cc1ccccc1)N(CCN(CCc1ccccc1)N=O)N=O)N=O	-20	33	0	.	-1	-1
CN(CC(=O)Nc1cccc(F)c1)CC(=O)Nc1ccccc1-c1ccccc1	-46	9	0	1	-1	.
COc1ccc2c(c1OC)CN(C)CCc1cc3c(cc1C(=O)C2)OCO3	9	-9	43*	5	8	.
Cc1ccc(C2=NS(=O)(=O)N(C)C(C(=O)Nc3cc(C)n(CC(=O)N4CCC(C)CC4)n3)=C2)cc1	-29*	1	0	11	-1	-9
COc1ccc(S(=O)(=O)N2CCCCN3[C@H](C2)[C@@H](c2ccc(C#CCC(C)C)cc2)[C@@H]3CO)cc1	7	.	.	-17	.	1
Cc1onc(-c2ccccc2)c1C(=O)Nc1ccccc1NC(=O)c1c(-c2ccccc2)noc1C	2	4	0	3	-2	-1
CCOC(=O)N1CCN(C(=O)c2oc3ccc(S(=O)(=O)N4CCOCC4)cc3c2C)CC1	.	-23	.	7	.	0
O=Cc1ccc(OCC(=O)N2CCc3ccccc32)c(Br)c1	0	.	0	6	3	-3
COc1ccc([C@@H]2[C@@H]3C(=O)N(C(C)(C)C)C(=O)[C@@H]3[C@]3(Cc4ccccc4)C(=O)N(c4cccc(Cl)c4)C(=O)N23)cc1	.	80*	0	.	19	4
Cc1ccc(/C=C2\SC(=S)N(CC(=O)Nc3ncc(Cc4ccccc4Cl)s3)C2=O)cc1	.	-48	.	.	.	.
CCOC(=O)c1cnc(SSc2ncc(C(=O)OCC)c(N)n2)nc1N	13	-36	0	3	2	1
Cc1nonc1NC(=O)CSc1nc(CCC2CCCC2)nc2ccccc12	-7	8	0	-12	0	15
